Results of several laboratories.
Lines come from different studies, so protocols differ.
NTRK3: NT-3 growth factor receptor (NTRK3, Homo sapiens, UniProt Q16288)
PSMB6/PSMB5/PSMB7: PSMB6/PSMB5/PSMB7 (Homo sapiens, UniProt P28072+P28074+Q99436)

SMILES | target | read-out | action | technique | cells | concentration | inhibition
CNC(=O)c1cc(Oc2ccc(NC(=O)Nc3ccc(Cl)c(C(F)(F)F)c3)cc2)ccn1 | Dual specificity mitogen-activated protein kinase kinase 7 (MAP2K7, Homo sapiens, UniProt O14733) | enzyme activity | inhibitor | – | – | 0.3 µM | 9%
Cc1ccc(C)c(NC(=O)CSc2nnc(Cc3cc(=O)[nH]c(=O)[nH]3)n2-c2ccc(Cl)cc2)c1 | Poly [ADP-ribose] polymerase tankyrase-1 (TNKS, Homo sapiens, UniProt O95271) | enzyme activity | inhibitor | – | – | 0.1 µM | 3%
CC(=O)c1nn(CC(=O)N2C[C@H](F)C[C@H]2C(=O)Nc2cccc(Br)n2)c2ccc(-c3cnc(C)nc3)cc12 | Dipeptidyl peptidase 4 (DPP4, Homo sapiens, UniProt P27487) | enzyme activity | inhibitor | – | – | 10 µM | -1%
CN1CCN(CC(=O)Nc2cccc(C(=O)Nc3ccc4[nH]ncc4c3)c2)CC1 | NTRK3 | enzyme activity | inhibitor | FRET | – | 1 µM | 23%
OCc1cc(C(O)CNCCCCCCOCCCCc2ccccc2)ccc1O (stereo not drawn) | C-X-C chemokine receptor type 4 (CXCR4, Homo sapiens, UniProt P61073) | calcium signal | antagonist | – | U87.CD4.CXCR4 | 20 µM | 15%
CC1=C(/C=C/C(C)=C/C=C/C(C)=C/C(=O)O)C(C)(C)CCC1 | Prothrombin (Rattus norvegicus, UniProt P18292) | enzyme activity | inhibitor | – | – | 200 µg/mL | 92%
CCN1CCN(Cc2ccc(NC(=O)c3ccc(C)c(Oc4ccnc5[nH]ccc45)c3)cc2C(F)(F)F)CC1 | Mitogen-activated protein kinase 3 (MAPK3, Homo sapiens, UniProt P27361) | target engagement in cells | inhibitor | chemoproteomics | A-375 | 0.5 µM | -44.6%
O=C(Nc1ccc(OC(F)(F)F)cc1)Nc1cccc(C(=O)Nc2ccc3[nH]ncc3c2)c1 | NTRK3 | enzyme activity | inhibitor | FRET | – | 1 µM | 17.3%
COC(=O)[C@@]12Oc3c(c(O)cc4c3[C@@H]3C=C[C@]5(C4)C(=C(O)c4c(O)cc(C)cc4[C@@H]5OC(C)=O)C3=O)C(O)=C1C(=O)C=C[C@@H]2O | PSMB6/PSMB5/PSMB7 | enzyme activity in cells | inhibitor | – | MCF7 | 20 µg/mL | 13%
O=C(O)CC[C@@H](O)C(=O)O | Methylcytosine dioxygenase TET2 (Mus musculus, UniProt Q4JK59) | enzyme activity | inhibitor | – | – | 50 mM | 83%
CN(C)C1CCN(CC#Cc2nn(C3CCCC3)c3nc(NCc4ccccc4)ncc23)C1 (stereo not drawn) | Cyclin-dependent kinase 9, with cyclin T1 (CDK9, Homo sapiens, UniProt P50750) | enzyme activity | inhibitor | FRET | – | 0.1 µM | 5%
COC(=O)c1c(O)ccc(O)c1C(=O)c1c(O)cc2c(c1O)[C@@H]1C=C[C@]3(C2)C(=C(O)c2c(O)cc(C)cc2[C@@H]3OC(C)=O)C1=O | PSMB6/PSMB5/PSMB7 | enzyme activity in cells | inhibitor | – | MCF7 | 20 µg/mL | 55%
